Measurements from ChEMBL document CHEMBL1781932 (J Med Chem, 2011).
In brackets after ≈: the same amount, converted by molar mass.

Tests used:
[1] = test system: Klebsiella pneumoniae; experiment: Antimicrobial activity against tetracycline-resistant Klebsiella pneumoniae isolate 153 harboring tetA gene by CLSI dilution method; format: functional
[2] = test system: Escherichia coli; experiment: Antimicrobial activity against tetracycline-resistant Escherichia coli isolate 155 harboring tetA gene by CLSI dilution method; format: functional
[3] = test system: Pseudomonas aeruginosa; experiment: Antimicrobial activity against tetracycline-susceptible Pseudomonas aeruginosa isolate 111 by CLSI dilution method; format: functional
In short: (§1)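 Broth microdilution per CLSI in fresh cation-adjusted Mueller Hinton broth, kept at 4 °C before testing, with defibrinated horse blood added as appropriate. Strains were from ATCC. MIC in µg/mL. Runs were accepted when comparator antibiotics against ATCC quality-control strains fell within recommended ranges.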

[4] = test system: Staphylococcus aureus; experiment: Antimicrobial activity against methicillin-, tetracycline-resistant Staphylococcus aureus isolate 161 harboring tetM gene by CLSI dilution method; format: functional
[5] = test system: Staphylococcus aureus; experiment: Antimicrobial activity against tetracycline-susceptible Staphylococcus aureus isolate 101 by CLSI dilution method; format: functional
[6] = test system: Streptococcus pneumoniae; experiment: Antimicrobial activity against tetracycline-susceptible Streptococcus pneumoniae isolate 106 by CLSI dilution method; format: functional; in short: as §1
[7] = test system: Staphylococcus aureus; experiment: Antimicrobial activity against tetracycline-resistant Staphylococcus aureus isolate 158 harboring tetK gene by CLSI dilution method; format: functional
[8] = test system: Escherichia coli; experiment: Antimicrobial activity against tetracycline-susceptible Escherichia coli isolate 107 by CLSI dilution method; format: functional; in short: as §1
[9] = test system: Streptococcus pneumoniae; experiment: Antimicrobial activity against tetracycline-resistant Streptococcus pneumoniae isolate 160 harboring tetM gene by CLSI dilution method; format: functional
[10] = test system: Enterobacter cloacae; experiment: Antimicrobial activity against tetracycline-susceptible Enterobacter cloacae isolate 108 by CLSI dilution method; format: functional; in short: as §1
[11] = test system: Acinetobacter baumannii; experiment: Antimicrobial activity against tetracycline-susceptible Acinetobacter baumannii isolate 110 by CLSI dilution method; format: functional; in short: as §1
[12] = test system: Enterococcus faecalis; experiment: Antimicrobial activity against tetracycline-resistant Enterococcus faecalis isolate 159 harboring […] gene by CLSI dilution method; format: functional
[13] = test system: Klebsiella pneumoniae; experiment: Antimicrobial activity against tetracycline-susceptible Klebsiella pneumoniae isolate 109 by CLSI dilution method; format: functional; in short: as §1
[14] = test system: Enterococcus faecalis; experiment: Antimicrobial activity against tetracycline-susceptible Enterococcus faecalis isolate 103 by CLSI dilution method; format: functional; in short: as §1
[15] = Apparent volume of distribution in Sprague-Dawley rat at 1 mg/kg, iv administered as single dose measured after 24 to 48 hrs; conditions: in vivo
[16] = Cmax in Sprague-Dawley rat at 1 mg/kg, iv administered as single dose measured after 24 to 48 hrs; format: ADME, organism-based; set-up: dose 1 mg/kg, route intravenous; conditions: in vivo
In short: (§2)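 Sprague-Dawley rats (n = 3) were fasted overnight (minimum 12 h) and given a single dose, iv 1 mg/kg or oral 10 mg/kg, in sterile water. Samples were taken over 24–48 h. PK parameters came from noncompartmental analysis.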

[17] = Elimination half life in Sprague-Dawley rat at 1 mg/kg, iv administered as single dose; format: ADME, organism-based; set-up: dose 1 mg/kg, route intravenous; conditions: in vivo, read-out: beta t1/2 (converted); in short: as §2
[18] = test system: Rattus norvegicus; experiment: Oral bioavailability in Sprague-Dawley rat at 10 mg/kg administered as single dose; format: ADME, organism-based; conditions: in vivo; in short: as §2
[19] = test system: Staphylococcus aureus; experiment: Antimicrobial activity against tetracycline-susceptible Staphylococcus aureus Smith isolate 100 by CLSI dilution method; format: functional
[20] = test system: Staphylococcus aureus; experiment: Antimicrobial activity against tetracycline-susceptible Staphylococcus aureus Smith isolate 100 infected in iv dosed mouse systemic infection model assessed as survival of mouse administered 60 mins post infection measured up to 48 hrs; format: functional; conditions: Smith isolate 100, iv, read-out: PD50
In short: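 Mouse septicemia model with S. aureus ATCC 13709 mixed with 5% mucin, given intraperitoneally at 2.1×10^6 cfu/mouse. Compound was dosed intravenously 60 min after infection at 0.3–30 mg/kg in sterile water, 6 mice/dose group, with untreated infection controls. Survival was followed over 48 h. PD50 was derived by Probit analysis with 95% CI.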

[21] = AUC (0 to infinity) in Sprague-Dawley rat at 1 mg/kg, iv administered as single dose measured after 24 to 48 hrs; format: ADME, organism-based; set-up: time infinity, dose 1 mg/kg, route intravenous; conditions: plasma; in short: as §2
[22] = Clearance in Sprague-Dawley rat at 1 mg/kg, iv administered as single dose measured after 24 to 48 hrs; format: ADME, organism-based; set-up: dose 1 mg/kg, route intravenous; conditions: in vivo; in short: as §2

Row | SMILES | MIC [1] [µg/mL] | MIC [2] [µg/mL] | MIC [3] [µg/mL] | MIC [4] [µg/mL] | MIC [5] [µg/mL] | MIC [6] [µg/mL] | MIC [7] [µg/mL] | MIC [8] [µg/mL] | MIC [9] [µg/mL] | MIC [10] [µg/mL] | MIC [11] [µg/mL] | MIC [12] [µg/mL] | MIC [13] [µg/mL] | MIC [14] [µg/mL] | Vd [15] [L/kg] | Cmax [16] [ng/mL] | half-life [17] [h] | F [18] [%] | MIC [19] [µg/mL] | AUC(0-inf) [21] [ng·h/mL] | also measured
1 | CN(C)[C@@H]1C(O)=C(C(N)=O)C(=O)[C@@]2(O)C(O)=C3C(=O)c4c(cc5ccc(CN(C)S(C)(=O)=O)cc5c4O)C[C@H]3C[C@@H]12 | > 32 | > 32 | > 32 | 2 (≈ 3.42 µM) | 2 (≈ 3.42 µM) | 1 (≈ 1.71 µM) | 2 (≈ 3.42 µM) | > 32 | 4 (≈ 6.83 µM) | > 32 | > 32 | 2 (≈ 3.42 µM) | > 32 | 2 (≈ 3.42 µM) | – | – | – | – | – | – | –
2 | CN(C)[C@@H]1C(O)=C(C(N)=O)C(=O)[C@@]2(O)C(O)=C3C(=O)c4c(c(F)c5ccc(CNC(C)(C)C)cc5c4O)C[C@H]3C[C@@H]12 | 4 (≈ 7.05 µM) | 4 (≈ 7.05 µM) | 16 (≈ 28.2 µM) | 1 (≈ 1.76 µM) | 0.5 (≈ 0.881 µM) | 0.0156 (≈ 0.0275 µM) | 0.0156 (≈ 0.0275 µM) | – | 0.0313 (≈ 0.0551 µM) | – | 0.25 (≈ 0.44 µM) | 1 (≈ 1.76 µM) | 2 (≈ 3.52 µM) | 0.0313 (≈ 0.0551 µM) | 11.9 | 278 | 7.82 | 1.2 | 0.5 (≈ 0.881 µM) | 975 | ED50 [20]: 0.35 mg/kg; clearance [22]: 17.7 mL/min/kg
3 | CN(C)[C@@H]1C(O)=C(C(N)=O)C(=O)[C@@]2(O)C(O)=C3C(=O)c4c(c(F)c5ccc(CN6CC(F)C6)cc5c4O)C[C@H]3C[C@@H]12 | 8 (≈ 14 µM) | 8 (≈ 14 µM) | > 32 | 1 (≈ 1.76 µM) | 0.5 (≈ 0.878 µM) | 0.25 (≈ 0.439 µM) | 0.25 (≈ 0.439 µM) | 4 (≈ 7.02 µM) | – | 8 (≈ 14 µM) | 1 (≈ 1.76 µM) | 1 (≈ 1.76 µM) | 4 (≈ 7.02 µM) | 0.25 (≈ 0.439 µM) | 3.06 | 358 | 2.22 | 16.7 | 1 (≈ 1.76 µM) | 1040 | clearance [22]: 16.1 mL/min/kg
4 | COc1c2c(c(O)c3cc(CN4CC(F)C4)ccc13)C(=O)C1=C(O)[C@]3(O)C(=O)C(C(N)=O)=C(O)[C@@H](N(C)C)[C@@H]3C[C@@H]1C2 | 8 (≈ 13.8 µM) | 8 (≈ 13.8 µM) | 32 (≈ 55 µM) | 1 (≈ 1.72 µM) | 0.25 (≈ 0.43 µM) | 0.0156 (≈ 0.0268 µM) | 0.125 (≈ 0.215 µM) | 2 (≈ 3.44 µM) | 0.0313 (≈ 0.0538 µM) | 8 (≈ 13.8 µM) | 0.25 (≈ 0.43 µM) | 2 (≈ 3.44 µM) | 4 (≈ 6.88 µM) | 0.125 (≈ 0.215 µM) | 5.06 | 237 | 1.5 | 17.7 | 1 (≈ 1.72 µM) | 451 | clearance [22]: 63.9 mL/min/kg
5 | CN(C)[C@@H]1C(O)=C(C(N)=O)C(=O)[C@@]2(O)C(O)=C3C(=O)c4c(c(Cl)c5ccc(F)cc5c4O)C[C@H]3C[C@@H]12 | > 32 | > 32 | > 32 | 2 (≈ 3.87 µM) | 2 (≈ 3.87 µM) | > 32 | 2 (≈ 3.87 µM) | > 32 | > 32 | > 32 | > 32 | 2 (≈ 3.87 µM) | > 32 | 2 (≈ 3.87 µM) | – | – | – | – | – | – | –
6 | CN(C)[C@@H]1C(O)=C(C(N)=O)C(=O)[C@@]2(O)C(O)=C3C(=O)c4c(cc5c(CNC6CC6)cccc5c4O)C[C@H]3C[C@@H]12 | > 32 | > 32 | > 32 | 16 (≈ 30 µM) | 2 (≈ 3.75 µM) | 0.5 (≈ 0.937 µM) | 1 (≈ 1.87 µM) | 16 (≈ 30 µM) | 4 (≈ 7.5 µM) | > 32 | 4 (≈ 7.5 µM) | 16 (≈ 30 µM) | 32 (≈ 60 µM) | 4 (≈ 7.5 µM) | – | – | – | – | – | – | –
7 | CNc1cccc2c(O)c3c(cc12)C[C@H]1C[C@H]2[C@H](N(C)C)C(O)=C(C(N)=O)C(=O)[C@@]2(O)C(O)=C1C3=O | > 32 | > 32 | > 32 | 4 (≈ 8.11 µM) | 2 (≈ 4.05 µM) | 4 (≈ 8.11 µM) | 2 (≈ 4.05 µM) | > 32 | 16 (≈ 32.4 µM) | > 32 | 32 (≈ 64.8 µM) | 4 (≈ 8.11 µM) | > 32 | 4 (≈ 8.11 µM) | – | – | – | – | – | – | –
